Experiments:
[1] = Genotoxicity in Salmonella typhimurium TA1535 harboring pSK1002 assessed as umu gene induction at 0.008 mg/ml in presence of Sprague-Dawley rat liver S9 fraction metabolic activation by SOS/umu assay relative to control; assay type: toxicity, subcellular; details: salmonella enterica subsp. enterica serovar typhimurium, read-out: FC
How it was run: (§1)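 umu induction in S. typhimurium TA1535/pSK1002, with or without S9 mix, in 96-well format. β-galactosidase read colorimetrically with ONPG substrate. Output given as relative units and induction factor (IF). The run is valid if positive controls reach IF ≥2. A compound counts as genotoxic at IF ≥2 at a concentration giving ≥80% bacterial survival.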

Trypanosoma cruzi [2] = assay: Trypanocidal activity against Trypanosoma cruzi trypomastigote form infected in African green monkey Vero cells assessed as ratio of infected cells at 25 uM measured after 72 hrs by Giemsa staining based assay relative to control; assay type: functional
How it was run: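 Vero cells in RPMI with 10% heat-inactivated FBS, seeded at 1 × 10^4/well on coverslips for 24 h at 37 °C, 5% CO2. Infected with bloodstream trypomastigotes at MOI 10:1 for 24 h, then washed three times with PBS. Compounds added at 3.1–50 µM for 72 h. Infected cells counted after Giemsa staining. Triplicates, two separate determinations.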

[3] = Genotoxicity in Salmonella typhimurium TA1535 harboring pSK1002 assessed as survival at 0.5 mg/ml in presence of Sprague-Dawley rat liver S9 fraction metabolic activation by SOS/umu assay relative to control; assay type: toxicity, subcellular; details: salmonella enterica subsp. enterica serovar typhimurium, read-out: Survival
How it was run: (§2)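 Survival of S. typhimurium TA1535/pSK1002 exposed to a range of compound concentrations with or without S9 mix in 96-well format. Survival percentage measured as the cytotoxicity arm of the SOS/umu test. Concentrations with survival ≥80% are counted as non-cytotoxic.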

[4] = Genotoxicity in Salmonella typhimurium TA1535 harboring pSK1002 assessed as survival at 0.25 mg/ml in presence of Sprague-Dawley rat liver S9 fraction metabolic activation by SOS/umu assay relative to control; assay type: toxicity, subcellular; details: salmonella enterica subsp. enterica serovar typhimurium, read-out: Survival; how it was run: as §2
[5] = Genotoxicity in Salmonella typhimurium TA1535 harboring pSK1002 assessed as survival at 0.002 mg/ml in presence of Sprague-Dawley rat liver S9 fraction metabolic activation by SOS/umu assay relative to control; assay type: toxicity, subcellular; details: salmonella enterica subsp. enterica serovar typhimurium, read-out: Survival; how it was run: as §2
[6] = Genotoxicity in Salmonella typhimurium TA1535 harboring pSK1002 assessed as umu gene induction at 0.5 mg/ml in absence of Sprague-Dawley rat liver S9 fraction metabolic activation by SOS/umu assay relative to control; assay type: toxicity; details: salmonella enterica subsp. enterica serovar typhimurium, read-out: FC; how it was run: as §1
[7] = Genotoxicity in Salmonella typhimurium TA1535 harboring pSK1002 assessed as umu gene induction at 0.125 mg/ml in absence of Sprague-Dawley rat liver S9 fraction metabolic activation by SOS/umu assay relative to control; assay type: toxicity; details: salmonella enterica subsp. enterica serovar typhimurium, read-out: FC; how it was run: as §1
[8] = Genotoxicity in Salmonella typhimurium TA1535 harboring pSK1002 assessed as umu gene induction at 0.016 mg/ml in absence of Sprague-Dawley rat liver S9 fraction metabolic activation by SOS/umu assay relative to control; assay type: toxicity; details: salmonella enterica subsp. enterica serovar typhimurium, read-out: FC; how it was run: as §1
[9] = Genotoxicity in Salmonella typhimurium TA1535 harboring pSK1002 assessed as umu gene induction at 0.008 mg/ml in absence of Sprague-Dawley rat liver S9 fraction metabolic activation by SOS/umu assay relative to control; assay type: toxicity; details: salmonella enterica subsp. enterica serovar typhimurium, read-out: FC; how it was run: as §1
[10] = Genotoxicity in Salmonella typhimurium TA1535 harboring pSK1002 assessed as umu gene induction at 0.004 mg/ml in absence of Sprague-Dawley rat liver S9 fraction metabolic activation by SOS/umu assay relative to control; assay type: toxicity; details: salmonella enterica subsp. enterica serovar typhimurium, read-out: FC; how it was run: as §1
[11] = Genotoxicity in Salmonella typhimurium TA1535 harboring pSK1002 assessed as umu gene induction at 0.002 mg/ml in absence of Sprague-Dawley rat liver S9 fraction metabolic activation by SOS/umu assay relative to control; assay type: toxicity; details: salmonella enterica subsp. enterica serovar typhimurium, read-out: FC; how it was run: as §1
[12] = Genotoxicity in Salmonella typhimurium TA1535 harboring pSK1002 assessed as umu gene induction at 0.001 mg/ml in absence of Sprague-Dawley rat liver S9 fraction metabolic activation by SOS/umu assay relative to control; assay type: toxicity; details: salmonella enterica subsp. enterica serovar typhimurium, read-out: FC; how it was run: as §1
Trypanosoma cruzi [13] = assay: Antitrypanosomal activity against Trypanosoma cruzi MHOM/Pe/2011/Arequipa;DTU 5 bloodstream trypomastigotes infected in BALB/c mouse assessed as decrease in splenomegaly in chronic phase at 20 mg/kg/day, po administered for 5 consecutive days starting from day 70 post infection relative to untreated control; assay type: functional; set-up: scale not given: the % may be the effect or the level left
How it was run: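 Female BALB/c mice (three per group) were infected i.p. with 5 × 10^5 Arequipa trypomastigotes and dosed orally at 20 mg/kg/day for 5 days in 5% DMSO/0.5% HPMC. Controls were uninfected and vehicle-only groups. At the end of the experiment spleens were weighed and expressed as % of body weight.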

[14] = (§3) Toxicity in BALB/c mouse infected with Trypanosoma cruzi MHOM/Pe/2011/Arequipa;DTU 5 bloodstream trypomastigote assessed as change in serum aspartate aminotransferase level in acute phase at 20 mg/kg/day, po administered for 5 consecutive days starting from day 8 post infection and measured on day 100 post infection by biochemical assay relative to control; assay type: organism-based; details: in vivo
How it was run: (§4)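 Female BALB/c mice (10–12 weeks, 14–20 g; groups of three) were infected i.p. with 5 × 10^5 Arequipa bloodstream trypomastigotes. Dosing was oral at 20 mg/kg/day for 5 days, from day 8 pi (acute) or day 70 pi (chronic), as a 2 mg/ml suspension in 5% DMSO/0.5% HPMC; controls received vehicle. Cyclophosphamide 200 mg/kg i.p. was given at day 80 pi. Serum was collected 2 days post-treatment and at necropsy by cardiac puncture and compared with infected untreated controls.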

[15] = (§5) Toxicity in BALB/c mouse infected with Trypanosoma cruzi MHOM/Pe/2011/Arequipa;DTU 5 bloodstream trypomastigote assessed as decrease in serum urea level in chronic phase at 20 mg/kg/day, po administered for 5 consecutive days starting from day 70 post infection and measured at day 76 post infection relative to control; assay type: organism-based; set-up: scale not given: the % may be the effect or the level left; details: in vivo; how it was run: as §4
[16] = Toxicity in BALB/c mouse infected with Trypanosoma cruzi MHOM/Pe/2011/Arequipa;DTU 5 bloodstream trypomastigote assessed as decrease in serum total bilirubin level in chronic phase at 20 mg/kg/day administered for 5 consecutive days starting from […] post infection and measured after 2 days of treatment by biochemical analysis (reference value: 0.25 mg/dl ); assay type: organism-based; set-up: scale not given: the % may be the effect or the level left; details: in vivo, 48 h
[17] = as §5, with “serum total bilirubin” for “serum urea”, “infection” for “infection and”, “measured on” for “measured at”, “day 100” for “day 76”; assay type: organism-based; set-up: scale not given: the % may be the effect or the level left; details: in vivo; how it was run: as §4
[18] = Inhibition of Trypanosoma cruzi MHOM/Pe/2011/Arequipa;DTU 5 epimastigote Fe-SOD
How it was run: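 Fe-SOD excreted by exponentially growing T. cruzi Arequipa epimastigotes cultured in supplemented MTL at 28 °C. Protein quantified by Bradford. SOD activity measured by the Beyer–Fridovich method. IC50 from inhibition curves by nonlinear regression. Mean of three independent determinations ± standard deviation.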

[19] = Toxicity in BALB/c mouse infected with Trypanosoma cruzi MHOM/Pe/2011/Arequipa;DTU 5 bloodstream trypomastigote assessed as increase in serum total bilirubin level in acute phase at 20 mg/kg/day, po administered for 5 consecutive days starting from day 8 post infection and measured at day 14 post infection by biochemical analysis relative to control; assay type: organism-based; details: in vivo; how it was run: as §4
[20] = as §3, with “decrease” for “change”, “uric acid” for “aspartate aminotransferase”, “analysis” for “assay”; assay type: organism-based; set-up: scale not given: the % may be the effect or the level left; details: in vivo; how it was run: as §4
[21] = as §5, with “uric acid” for “urea”; assay type: organism-based; set-up: scale not given: the % may be the effect or the level left; details: in vivo; how it was run: as §4
[22] = as §5, with “serum uric acid” for “serum urea”, “infection” for “infection and”, “measured on” for “measured at”, “day 100” for “day 76”; assay type: organism-based; set-up: scale not given: the % may be the effect or the level left; details: in vivo; how it was run: as §4

O=C(CCN1CCN(c2ccc(Cl)cc2)CC1)c1ccc(O)cc1
fold induction at 0.008 mg/ml [1]: 0.77
Ratio (Trypanosoma cruzi [2]): 19%
viability at 0.5 mg/ml [3]: 157%
viability at 0.25 mg/ml [4]: 138%
viability at 0.002 mg/ml [5]: 111%
fold induction at 0.5 mg/ml [6]: 0.26
fold induction at 0.125 mg/ml [7]: 0.45
fold induction at 0.016 mg/ml [8]: 0.66
fold induction at 0.008 mg/ml [9]: 0.71
fold induction at 0.004 mg/ml [10]: 0.68
fold induction at 0.002 mg/ml [11]: 0.78
fold induction at 0.001 mg/ml [12]: 0.83
Activity (Trypanosoma cruzi [13]): 81%
Activity [14]: > 10%
Activity [15]: <= 30%
Activity [16]: <= 10%
Activity [17]: <= 10%
IC50 [18]: 3.9 µM
Activity [19]: <= 10%

O=C(Cn1ccnc1[N+](=O)[O-])NCc1ccccc1 [BENZNIDAZOLE]
Activity [20]: <= 10%
Ratio (Trypanosoma cruzi [2]): 18%
Activity [15]: <= 20%
Activity [21]: <= 30%
Activity [16]: <= 10%
Activity [22]: <= 30%
Activity [17]: <= 10%

O=C(CCN1CCN(c2ccc(C(F)(F)F)cc2)CC1)c1ccc(O)cc1
Activity [20]: <= 30%
fold induction at 0.008 mg/ml [1]: 0.83
viability at 0.5 mg/ml [3]: 124%
viability at 0.25 mg/ml [4]: 140%
viability at 0.002 mg/ml [5]: 108%
fold induction at 0.5 mg/ml [6]: 0.43
fold induction at 0.125 mg/ml [7]: 0.7
fold induction at 0.016 mg/ml [8]: 0.74
fold induction at 0.008 mg/ml [9]: 0.75
fold induction at 0.004 mg/ml [10]: 0.69
fold induction at 0.002 mg/ml [11]: 0.74
fold induction at 0.001 mg/ml [12]: 0.91
Activity (Trypanosoma cruzi [13]): 66%
Activity [14]: > 10%
Activity [21]: <= 20%
Activity [22]: <= 10%
IC50 [18]: 4.3 µM
Activity [19]: > 40%

Source: ChEMBL document CHEMBL4402517, “Rational modification of Mannich base-type derivatives as novel antichagasic compounds: Synthesis, in vitro and in vivo evaluation” (Bioorg Med Chem, 2019)
